Consider 18 molecules from PubChem BioAssay.

Each structure is given as a SMILES string. Values without a mark were called inactive. Records with an inconclusive call do not appear. The source made the active and inactive calls.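 The calls were made as follows, unless noted: active = inhibition over a set limit, the all-compound mean plus 3 SD, in both replicate runs; inconclusive = over that limit in just one replicate run; inactive = at or under that limit in both runs.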

The nature of experiment [1]: S. cerevisiae growth inhibition in permissive medium (OD615), pilot counter-assay for S. cerevisiae lifespan shortening project, permissive growth control (AID 705;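 active = growth inhibition above 25% in both replicates, a cutoff set 3 SD above the mean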). The conditions noted are these: OD615, 24 h, at 10 µM, hits give high values. The procedure, abridged: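 System: engineered DeaD yeast; Medium: permissive raffinose/galactose medium; Compound dosing: 10 µM single dose, 0.25% DMSO; Incubation: 4 h cell pre-growth, 24 h exposure at 30 °C; Technique: OD at 615 nm; Evaluation: growth inhibition from lowered OD615 after 24 h.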

The nature of experiment [2]: S. cerevisiae growth inhibition in restrictive medium, OD615, pilot screen, restrictive growth control, yeast lifespan reduction project (AID 706;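 active = growth inhibition above a set limit, 3 SD over mean compound inhibition, in both replicates, cut at about 43% in these data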;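 also: modified DeaD lifespan yeast strain shifted to restrictive glucose medium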). The settings on record: OD615, 48 h, at 10 µM, hits give high values. The method in brief:
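Material: modified S. cerevisiae; buffer or medium: CSMM-D glucose medium; doses: one concentration, 10 µM final, 0.25% DMSO; incubation: 48 h compound exposure at 30 °C; detection: optical density at 615 nm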

The nature of experiment [3]: doxorubicin toxicity protection in MRP-1 cells – H69AR cells, CellTiter-Glo, duplicate, MRP-1 activator project, pilot screen (AID 807;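 active = viability increase at or above a cutoff of the median across tested compounds plus 3 SD, cut at about 8.5% in these data, passing the limit was not always enough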;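 also: compound pretreatment 18-22 h then 72 h combined with doxorubicin; 0% = doxorubicin alone and 100% = vehicle without doxorubicin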). The settings on record: H69AR viability with doxorubicin, CellTiter-Glo luminescence; at 10 µM; hits give high values. For orientation: ATP-based viability assays read luminescence as a measure of living cells.
Experiment [4] can be described thus: viability of HCT116 without oncogenic beta-catenin – human colon tumor cells, pilot screen (AID 823;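 active = cell viability at or below a set limit in both duplicate runs, the limit being the all-compound median minus 4 SD, cut at about 23% in these data, passing the limit was not always enough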;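 also: 0% = wells killed by 20 µM Hyamine and 100% = untreated DMSO cell wells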). The conditions noted are these: HCT116 beta-catenin knockout viability, CellTiter-Glo, 60 h; at 10 µM; hits give low values.
Experiment [5] in a line: viability of PTEN-null HCT116 cells – cell-based, HCT116 clonal line, CellTiter-Glo, pilot screen (AID 824;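 active = viability at or below 27.92% in each of two runs, the all-compound median minus 4 SD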;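 also: 0% = 20 µM Hyamine control and 100% = vehicle cell control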). The settings on record: HCT116 PTEN-deleted viability, 60 h, at 10 µM, hits give low values.
A short description of experiment [6]: RAM pathway blockade in budding yeast – dse1pr::URA3 reporter, 5-FOA selection, pilot screen (AID 869).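 Also: 0% = DMSO wells with no growth and 100% = 10 µM 1-NA-PP1 with full growth; RAM network block rescues cells from 5-FOA so hits raise OD615 growth.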 The conditions noted are these: S. cerevisiae dse1pr::URA3 5-FOA growth, OD615, 2 d; at 10 µM; hits give high values; strain carries analog-sensitive mutant Cbk1 kinase.
A short description of experiment [7]: RAM signaling pathway blockade in yeast – S. cerevisiae, Pdr1DBD-CYC8 efflux-inhibited sensitized strain, primary screen (AID 1298;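 active = RAM network inhibition above 8.4% in each of two replicates, 3 SD over the compound average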;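 also: 0% = DMSO untreated cells without growth and 100% = 10 µM 1-NA-PP1 full growth; higher means more yeast growth rescued from 5-FOA killing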). The conditions noted are these: S. cerevisiae cbk1-as DSE1-URA3 strain, 5-FOA growth OD615, 2 d; at 50 µM; hits give high values.

With `C=CCn1cc(C(=O)NCc2cccnc2)c(=O)c2cc(S(=O)(=O)N(CC)CC)ccc21`, the values for the growth inhibition in experiment [1] and in experiment [2] were -7.53% and -8.9%, respectively. Further, in experiment [3], the viability increase was -3.95%. Moreover, the viability (as a rule, a read-out of living cells in per cent, often relative to untreated cells) was 103% in experiment [4] and 97% in experiment [5]. For the same molecule, the inhibition (commonly how much of the control response was suppressed) in experiment [6] is 1.33%. The RAM network inhibition in experiment [7] is 0.51%.
As for `CC(=O)Oc1ccc(N2C(=O)CC(N3CCOCC3)C2=O)cc1` (stereo unspecified), the growth inhibition in experiment [1] is 2.42%; in experiment [2], 15%. Also, the viability increase in experiment [3] is -0.57%. The viability was 103% in experiment [4] and 99.9% in experiment [5]. In addition, the inhibition in experiment [6] was 0.405%. The RAM network inhibition in experiment [7] was 0.46%.
As for `O=C(O)CCC(=O)N1CCc2cc(S(=O)(=O)Nc3ccc4c(c3)OCCO4)ccc21`, the growth inhibition was -4.35% in experiment [1] and -7.19% in experiment [2]. The viability increase in experiment [3] was -1.45%. Further, the viability in experiment [4] is 94%; in experiment [5], 96.3%. In addition, the inhibition in experiment [6] is 0.535%. In addition, the RAM network inhibition in experiment [7] is -1.56%.
For `Cc1nnc(-c2ccccc2)c[n+]1[O-]`, the growth inhibition in experiment [1] was -6.06%; in experiment [2] it was -14.7%. For the same molecule, the viability increase in experiment [3] was -2.16%. Moreover, the viability in experiment [4] was 101%; in experiment [5] it was 95.2%. In experiment [6], the inhibition was 0.98%. Besides, in experiment [7], the RAM network inhibition was 0.63%.
Regarding `CCOc1ccc(C2c3c(oc4ccccc4c3=O)C(=O)N2CCCN2CCOCC2)cc1OCC` (stereo unspecified), the growth inhibition in experiment [1] is -14%; in experiment [2], -31.3%. Moreover, the viability increase in experiment [3] is -4.89%. For the same molecule, the results for the viability in experiment [4] and in experiment [5] were 102% and 88.6%, respectively. In addition, in experiment [6], the inhibition is 0.48%. Besides, in experiment [7], the RAM network inhibition was 1.21%.
With `Cc1n[nH]c(C)c1S(=O)(=O)N(CC(=O)NC1CCCC1)c1ccc(C(C)C)cc1`, the growth inhibition in experiment [1] is -7.41%; in experiment [2] it was 9.02%. Also, the viability increase in experiment [3] is -3.3%. Moreover, the viability in experiment [4] is 80.3%; in experiment [5], 76.9%. For the same molecule, the inhibition in experiment [6] is 0.63%. The RAM network inhibition in experiment [7] was 3.37%.
Regarding `CC(C)(Oc1ccc(Cl)cc1)C(=O)NCc1ccco1`, the growth inhibition in experiment [1] was -1.12%; in experiment [2], -0.2%. The viability increase in experiment [3] is -4.22%. Further, the figures for the viability in experiment [4] and in experiment [5] were 87.2% and 80%, respectively. Further, in experiment [6], the inhibition was 1.18%. Besides, in experiment [7], the RAM network inhibition was 5.92%.
Turning to `CC(=O)C1=C(O)C(=O)N(CC(=O)O)C1c1ccccc1Cl` (stereo unspecified), the growth inhibition in experiment [1] is 0.915%; in experiment [2], 9.59%. Further, the viability increase in experiment [3] is -0.3%. Further, the viability in experiment [4] and in experiment [5] was 104% each time. Further, in experiment [6], the inhibition was 2.28%. Further, the RAM network inhibition in experiment [7] was 2.43%.
With `Cc1cc(C(=O)OCc2nnc(-c3ccccc3)o2)c(C)n1-c1ccccc1`, the growth inhibition was -4.06% in experiment [1] and -12% in experiment [2]. Also, in experiment [3], the viability increase is -1.07%. Moreover, the values for the viability in experiment [4] and in experiment [5] were 84.4% and 80.6%, respectively. In addition, the inhibition in experiment [6] was 0.125%. Besides, in experiment [7], the RAM network inhibition is 2.44%.
For the molecule `COc1ccc(CN=CC2=C(O)CNC2=O)cc1OC`, the growth inhibition in experiment [1] is -12%; in experiment [2] it was -8.51%. For the same molecule, the viability increase in experiment [3] was -0.57%. Moreover, the viability in experiment [4] is 99.8%; in experiment [5], 103%. Further, in experiment [6], the inhibition was 1.47%. Moreover, the RAM network inhibition in experiment [7] was 5.81%.
Take `COCCn1c(SCC(=O)NCC2CCCO2)nc2c(c1=O)SC(C)C2` (stereo unspecified): the growth inhibition in experiment [1] was -7.14%; in experiment [2], -0.265%. Moreover, the viability increase in experiment [3] was -0.65%. For the same molecule, the viability in experiment [4] is 110%; in experiment [5], 109%. Besides, the inhibition in experiment [6] was 1.19%. Besides, the RAM network inhibition in experiment [7] is 3.08%.
Regarding `COC(=O)C1=C(C)N2C(=O)CSC2=NC1c1ccc2c(c1)OCO2` (stereo unspecified), the growth inhibition is 5.86% in experiment [1] and 53.2% (active) in experiment [2]. For the same molecule, the viability increase in experiment [3] was 0.55%. Further, the viability in experiment [4] was 93.3%; in experiment [5], 98.8%. For the same molecule, the inhibition in experiment [6] was 0.03%. Further, the RAM network inhibition in experiment [7] was 0.78%.
As for `O=C1CC(c2ccc(S(=O)(=O)NC3CC3)cc2)CN1` (stereo unspecified), the results for the growth inhibition in experiment [1] and in experiment [2] were -9.26% and -7.47%, respectively. Besides, in experiment [3], the viability increase is -2.08%. Moreover, the figures for the viability in experiment [4] and in experiment [5] were 110% and 103%, respectively. Also, in experiment [6], the inhibition is 0.075%. Also, the RAM network inhibition in experiment [7] was -0.6%.
As for `COc1cccc(N2C(=O)C3CCCN3C2c2ccc(Cl)cc2)c1` (stereo unspecified), the growth inhibition in experiment [1] is 3.31%; in experiment [2] it was 17.5%. For the same molecule, in experiment [3], the viability increase is -2.51%. For the same molecule, the values for the viability in experiment [4] and in experiment [5] were 95.2% and 87%, respectively. Besides, in experiment [6], the inhibition is 1.21%. Further, the RAM network inhibition in experiment [7] was 2.53%.
For `O=C(O)CC1SC(=Nc2ccccc2)N(c2ccccc2)C1=O` (stereo unspecified), the values for the growth inhibition in experiment [1] and in experiment [2] were -21.4% and -13.2%, respectively. Further, the viability increase in experiment [3] was -1.21%. Further, the viability was 98.1% in experiment [4] and 99.4% in experiment [5]. Further, the inhibition in experiment [6] was 1.24%. Further, in experiment [7], the RAM network inhibition was 2.93%.
On to `O=C(COc1ccccc1)Nc1nnc(-c2ccc(Cl)s2)o1`, for which the values for the growth inhibition in experiment [1] and in experiment [2] were -2.75% and 8.75%, respectively. Further, in experiment [3], the viability increase was -1.36%. In addition, the figures for the viability in experiment [4] and in experiment [5] were 109% and 100%, respectively. For the same molecule, the inhibition in experiment [6] was 2.67%. Moreover, the RAM network inhibition in experiment [7] is 1.52%.
With `CCOCCn1c(SCc2ccc(C)cc2)nc2c1c(=O)[nH]c(=O)n2C`, the growth inhibition in experiment [1] is -5.33%; in experiment [2], 3.62%. The viability increase in experiment [3] was -3.46%. Besides, the values for the viability in experiment [4] and in experiment [5] were 92.5% and 95.1%, respectively. Moreover, the inhibition in experiment [6] was 1.49%. For the same molecule, in experiment [7], the RAM network inhibition was 4.28%.
For `CCOC(=O)Cn1c(=O)oc2cc(S(=O)(=O)N3CCN(c4ccccn4)CC3)ccc21`, the results for the growth inhibition in experiment [1] and in experiment [2] were 10.4% and 6.56%, respectively. In addition, the viability increase in experiment [3] is -2.64%. Further, the viability in experiment [4] is 96.3%; in experiment [5], 99.5%. In addition, in experiment [6], the inhibition is 0.75%. In addition, in experiment [7], the RAM network inhibition was 3.64%.
